Data as given in publication PMC7935732 (Targeted Oncology, 2021).

Test system: Chinese patients with advanced and/or metastatic cancers
Assay: Safety and tolerability
Assay type: in vivo, human
Procedure, shortened: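 Safety set: all patients with ≥ 1 dose. Patient-reported AEs were collected during treatment; chemistry, hematology and urinalysis were done at protocol time points. Laboratory and non-laboratory AEs were graded by CTCAE v4.0 and summarized by cohort.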

## CCN1CCN(Cc2ccc(Nc3ncc(F)c(-c4cc(F)c5nc(C)n(C(C)C)c5c4)n3)nc2)CC1 [abemaciclib]
Grade 3, Total (n = 25)
  Neutropenia (neutrophil count decreased) TEAE: 8 (32.0) n (%)
  Patients with ≥ 1 TEAE of Grade ≥ 3: 14 (56.0) n (%)
  Thrombocytopenia (platelet count decreased) TEAE: 5 (20.0) n (%)
  Vomiting TEAE: 0 n (%)
Grade 4, 150 mg (n = 12)
  Anemia TEAE: 0 n (%)
  Blood bilirubin increased TEAE: 0 n (%)
  Diarrhea TEAE: 0 n (%)
  Embolism TEAE: 0 n (%)
  Hyponatraemia TEAE: 0 n (%)
  Leukopenia (white blood cell count decreased) TEAE: 0 n (%)
  Lung infection TEAE: 0 n (%)
  Malaise TEAE: 0 n (%)
  Muscular weakness TEAE: 0 n (%)
  Neutropenia (neutrophil count decreased) TEAE: 0 n (%)
  Patients with ≥ 1 TEAE of Grade ≥ 3: 1 (8.3) n (%)
  Thrombocytopenia (platelet count decreased) TEAE: 1 (8.3) n (%)
  Vomiting TEAE: 1 (8.3) n (%)
Grade 4, 200 mg (n = 13)
  Anemia TEAE: 0 n (%)
  Blood bilirubin increased TEAE: 0 n (%)
  Diarrhea TEAE: 0 n (%)
  Embolism TEAE: 3 (23.1) n (%)
  Hyponatraemia TEAE: 0 n (%)
  Leukopenia (white blood cell count decreased) TEAE: 0 n (%)
  Lung infection TEAE: 0 n (%)
  Malaise TEAE: 0 n (%)
  Muscular weakness TEAE: 0 n (%)
  Neutropenia (neutrophil count decreased) TEAE: 0 n (%)
  Patients with ≥ 1 TEAE of Grade ≥ 3: 3 (23.1) n (%)
  Thrombocytopenia (platelet count decreased) TEAE: 0 n (%)
  Vomiting TEAE: 0 n (%)
Grade 4, Total (n = 25)
  Anemia TEAE: 0 n (%)
  Blood bilirubin increased TEAE: 0 n (%)
  Diarrhea TEAE: 0 n (%)
  Hyponatraemia TEAE: 0 n (%)
  Leukopenia (white blood cell count decreased) TEAE: 0 n (%)
  Lung infection TEAE: 0 n (%)
  Malaise TEAE: 0 n (%)
  Muscular weakness TEAE: 0 n (%)
  Neutropenia (neutrophil count decreased) TEAE: 0 n (%)
  Patients with ≥ 1 TEAE of Grade ≥ 3: 4 (16.0) n (%)
  Thrombocytopenia (platelet count decreased) TEAE: 1 (4.0) n (%)
  Vomiting TEAE: 1 (4.0) n (%)
Total (n = 25)
  Alanine aminotransferase increased, TEAE any grade: 7 (28.0) n (%)
  Anemia, TEAE any grade: 12 (48.0) n (%)
  Bilirubin increased, TEAE any grade: 5 (20.0) n (%)
  Blood creatinine increased, TEAE any grade: 14 (56.0) n (%)
  Cough, TEAE any grade: 8 (32.0) n (%)
  Decreased appetite, TEAE any grade: 15 (60.0) n (%)
  Diarrhea, TEAE any grade: 20 (80.0) n (%)
  Leukopenia (white blood cell count decreased), TEAE any grade: 16 (64.0) n (%)
  Localized edema, TEAE any grade: 5 (20.0) n (%)
  Malaise, TEAE any grade: 13 (52.0) n (%)
  Nausea, TEAE any grade: 9 (36.0) n (%)
  Neutropenia (neutrophil count decreased), TEAE any grade: 19 (76.0) n (%)
  Patients with ≥ 1 TEAE (any grade): 25 (100.0) n (%)
  Thrombocytopenia (platelet count decreased), TEAE any grade: 11 (44.0) n (%)
  Vomiting, TEAE any grade: 8 (32.0) n (%)
All treated patients
  Discontinuation of study treatment due to diarrhea or neutropenia: No patient discontinued
  ECG data or vital signs findings: No clinically meaningful findings
  Febrile neutropenia: No febrile neutropenia was reported
All treated patients (n = 25)
  Diarrhea Grade 4 or 5: not reported
  Diarrhea of Grade 3: 4 patients
  Patients reporting at least one TEAE of any grade: 100%
  Patients who died on treatment due to AE (respiratory failure): 4.0%
  Patients who discontinued treatment due to AEs: 16%
  Patients with TEAE of Grade 4 in severity: 16.0%
  Thrombocytopenia TEAE of Grade ≥ 3: 24%
All treated patients (n = 25), all Grade 3
  Neutropenia TEAE of Grade ≥ 3: 32%
In total (n = 25)
  Patients reporting serious adverse events (SAEs): 24.0%
Of the 20 patients experiencing diarrhea
  Patients with 3 or more episodes of diarrhea: 7 patients
